From ChEMBL document CHEMBL1141111, “Synthesis and biological evaluation of spin-labeled alkylphospholipid analogs” (J Med Chem, 2005)
pIC50: −log10 of the molar value. One block for each compound: values may come before it.

What was measured:
Homo sapiens [1] = organism: Homo sapiens; test: (§1) Hemolytic effect (100 uM) on human erythrocytes; type: functional
Procedure, shortened: (§2)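 Blood from a healthy donor was collected in EDTA, the plasma removed, and the cells washed in PBS. Each 1 mL sample held 8.59 × 10^7 erythrocytes in PBS (pH 7.5) with 100 µL of 5.5 mM glucose, plus free lipid (30 nmol) or liposomes (30 or 100 nmol). Samples were shaken 30 min at room temperature and spun at 840g. The supernatant was read with Drabkin's reagent at 540 nm. Results are % of Triton X-100 total lysis, in triplicate.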

Homo sapiens [2] = organism: Homo sapiens; test: (§3) Hemolytic effect (30 uM) on human erythrocytes upon incubation with lipid for 30 min in pH 7.5; type: functional; procedure, shortened: as §2
Homo sapiens [3] = organism: Homo sapiens; test: Hemolytic effect (30 uM) on human erythrocytes upon incubation with liposomes for 30 min in pH 7.5; type: functional
Procedure, shortened: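 Washed erythrocytes from a healthy donor's EDTA blood, stored at 4 °C and used within 48 h. About 8.59 × 10^7 cells in 1 mL PBS (pH 7.5) with 5.5 mM glucose solution. Extruded LUVET (SL-APL/cholesterol/dicetyl phosphate 10:10:2), 30 nmol lipid, shaken 30 min at room temperature. Supernatant read with Drabkin's reagent at 540 nm, as % of Triton X-100 lysis, in triplicate.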

MCF7 = test: Inhibitory concentration against MCF-7 cells gwoth; type: functional, cell-based, Homo sapiens
Procedure, shortened: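 MCF7 cells were grown in RPMI-1640 with L-glutamine and 10% heat-inactivated FCS, then seeded at 2 × 10^4 per well the day before treatment. Free or liposomal compound (APL/Ch/DCP 10:10:2, 200 nm extruded LUVs) was serially diluted 200–6.25 µM and applied for 24 h in triplicate. MTT (0.5 mg/mL) was added for 4 h, and formazan was dissolved in DMSO and read at 540 nm. IC50 comes from growth-inhibition curves versus untreated cells, mean ± SD of ≥3 independent experiments.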

[4] = as §1; type: functional; procedure, shortened: as §2
[5] = as §3; type: functional; procedure, shortened: as §2

Compound: CCCCCCC1(CCCCCCCCCCCOP(=O)([O-])OCC[N+](C)(C)C)OCC(C)(C)N1[O] (stereo not drawn)
- Hemolysis (Homo sapiens [1]): 20.3%
- Hemolysis (Homo sapiens [2]): 98.3%
- Hemolysis (Homo sapiens [3]): 4.9%

Compound: CCCCCCCCCCCC1(CCCCCCOP(=O)([O-])OC2CC[N+](C)(C)CC2)OCC(C)(C)N1[O] (stereo not drawn)
- Hemolysis (Homo sapiens [1]): 6.7%
- Hemolysis (Homo sapiens [2]): 95.2%
- Hemolysis (Homo sapiens [3]): 4.4%

Compound: CCCCCCCCC1(CCCCCCCCCOP(=O)([O-])OC2CC[N+](C)(C)CC2)OCC(C)(C)N1[O] (stereo not drawn)
- Hemolysis (Homo sapiens [1]): 5.9%
- Hemolysis (Homo sapiens [2]): 34.6%
- Hemolysis (Homo sapiens [3]): 3.7%

Compound: CCCCC1(CCCCCCCCCCCCCOP(=O)([O-])OC2CC[N+](C)(C)CC2)OCC(C)(C)N1[O] (stereo not drawn)
- pIC50 (MCF7; mcf7): 4.25
- Hemolysis [4]: 5.3%
- Hemolysis [5]: 16.1%
- Hemolysis (Homo sapiens [3]): 3.2%

Compound: CCCCCCCCCCCCCC1(CCCCOP(=O)([O-])OC2CC[N+](C)(C)CC2)OCC(C)(C)N1[O] (stereo not drawn)
- Hemolysis (Homo sapiens [1]): 17.9%
- Hemolysis (Homo sapiens [2]): 99%
- Hemolysis (Homo sapiens [3]): 6.6%

Compound: CCCCCCC1(CCCCCCCCCCCOP(=O)([O-])OC2CC[N+](C)(C)CC2)OCC(C)(C)N1[O] (stereo not drawn)
- Hemolysis (Homo sapiens [1]): 5.7%
- Hemolysis (Homo sapiens [2]): 18.3%
- Hemolysis (Homo sapiens [3]): 4.1%

- pIC50 (MCF7; Homo sapiens, MCF7): 4.12
Compound: CCCCCCCCCCCCCCCCCCOP(=O)([O-])OC1CC[N+](C)(C)CC1 [PERIFOSINE]
- Hemolysis [4]: 93.5%
- Hemolysis [5]: 98.1%
- Hemolysis (Homo sapiens [3]): 3.2%
